Reference: ChEMBL document CHEMBL1125434, “Preparation and in vitro and in vivo evaluation of quinolones with selective activity against gram-positive organisms” (1992)
In brackets after ≈: the same amount, converted by molar mass.

Legend:
Format in all cases: functional
[1] = system: Klebsiella pneumoniae; assay: In vitro minimum inhibitory concentration against Klebsiella pneumoniae 8045 using brain-heart infusion agar
Procedure, shortened: (§1)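 Overnight cultures were grown in BHI broth at 36 °C. Twofold dilutions of a 2000 µg/mL stock were made in BHI agar, giving 200–0.005 µg/mL. Plates received about 10^4 organisms and were incubated for 18 h at 36 °C. MIC was the lowest concentration with no visible growth on the plate.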

[2] = system: Staphylococcus aureus; assay: In vivo antibacterial activity against Staphylococcus aureus NCTC 10649 infected mouse by subcutaneous administration; details: sc
Procedure, shortened: (§2)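 Compound was given in water or in dilute NaOH diluted with water, orally or subcutaneously. The dose was split equally between 1 and 5 h post-infection. Groups were 10 mice at ≥3 dose levels. ED50 was calculated from day-6 cumulative mortality by the trimmed Logit method.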

[3] = system: Staphylococcus aureus; assay: In vitro minimum inhibitory concentration against Staphylococcus aureus ATCC 6538P using brain-heart infusion agar; procedure, shortened: as §1
[4] = system: Klebsiella aerogenes; assay: In vitro minimum inhibitory concentration against Enterobacter aerogenes ATCC 13048 using brain-heart infusion agar; procedure, shortened: as §1
[5] = system: Acinetobacter; assay: In vitro minimum inhibitory concentration against Acinetobacter CMX 669 using brain-heart infusion agar; procedure, shortened: as §1
[6] = system: Staphylococcus aureus; assay: In vitro minimum inhibitory concentration against Staphylococcus aureus NCTC 10649 using brain-heart infusion agar; procedure, shortened: as §1
[7] = system: Pseudomonas aeruginosa; assay: In vitro minimum inhibitory concentration against Pseudomonas aeruginosa K799 / WT using brain-heart infusion agar; procedure, shortened: as §1
[8] = system: Streptococcus agalactiae; assay: In vitro minimum inhibitory concentration against Streptococcus agalactiae CMX 508 using brain-heart infusion agar; procedure, shortened: as §1
[9] = system: Enterococcus faecium; assay: In vitro minimum inhibitory concentration against Enterococcus faecium ATCC 8043 using brain-heart infusion agar; procedure, shortened: as §1
[10] = system: Escherichia coli; assay: In vitro minimum inhibitory concentration against Escherichia coli Juhl using brain-heart infusion agar; procedure, shortened: as §1
[11] = system: Staphylococcus aureus; assay: In vitro minimum inhibitory concentration against Staphylococcus aureus A 5177 using brain-heart infusion agar; procedure, shortened: as §1
[12] = system: Pseudomonas aeruginosa; assay: In vitro minimum inhibitory concentration against Pseudomonas aeruginosa A5007 using brain-heart infusion agar; procedure, shortened: as §1
[13] = system: Staphylococcus aureus; assay: In vivo antibacterial activity against Staphylococcus aureus NCTC 10649 infected mouse by oral administration; procedure, shortened: as §2
[14] = system: Streptococcus pyogenes; assay: In vitro minimum inhibitory concentration against Streptococcus pyogenes 930 using brain-heart infusion agar; procedure, shortened: as §1
[15] = system: Staphylococcus aureus; assay: In vitro minimum inhibitory concentration against Staphylococcus aureus CMX 553 using brain-heart infusion agar; procedure, shortened: as §1
[16] = system: Streptococcus equinus; assay: In vitro minimum inhibitory concentration against Streptococcus bovis A5169 using brain-heart infusion agar; procedure, shortened: as §1
[17] = system: Staphylococcus epidermidis; assay: In vitro minimum inhibitory concentration against Staphylococcus epidermidis 3159 using brain-heart infusion agar; procedure, shortened: as §1

MIC [1] | MIC [3] | MIC [4] | MIC [5] | MIC [6] | MIC [7] | MIC [8] | MIC [9] | MIC [10] | MIC [11] | MIC [12] | MIC [14] | MIC [15] | MIC [16] | MIC [17] | SMILES | ED50 [2] | ED50 [13]
0.78 µg/mL (≈ 1.8 µM) | 0.05 µg/mL (≈ 0.116 µM) | 3.1 µg/mL (≈ 7.17 µM) | 1.56 µg/mL (≈ 3.61 µM) | 0.05 µg/mL (≈ 0.116 µM) | 6.2 µg/mL (≈ 14.3 µM) | 0.39 µg/mL (≈ 0.902 µM) | 0.39 µg/mL (≈ 0.902 µM) | 0.78 µg/mL (≈ 1.8 µM) | 0.1 µg/mL (≈ 0.231 µM) | 6.2 µg/mL (≈ 14.3 µM) | 0.78 µg/mL (≈ 1.8 µM) | 0.1 µg/mL (≈ 0.231 µM) | 1.56 µg/mL (≈ 3.61 µM) | 0.1 µg/mL (≈ 0.231 µM) | CO/N=C1\CCN(c2nc3c(cc2F)c(=O)c(C(=O)O)cn3-c2ccc(F)cc2F)C1 | 4.7 mg/kg | > 12 mg/kg
3.1 µg/mL (≈ 7.92 µM) | 0.05 µg/mL (≈ 0.128 µM) | > 100 µg/mL | 3.1 µg/mL (≈ 7.92 µM) | 0.05 µg/mL (≈ 0.128 µM) | > 100 µg/mL | 1.56 µg/mL (≈ 3.99 µM) | 1.56 µg/mL (≈ 3.99 µM) | 1.56 µg/mL (≈ 3.99 µM) | 0.1 µg/mL (≈ 0.256 µM) | > 100 µg/mL | 1.56 µg/mL (≈ 3.99 µM) | 0.1 µg/mL (≈ 0.256 µM) | 3.1 µg/mL (≈ 7.92 µM) | 0.1 µg/mL (≈ 0.256 µM) | CON=C1CCN(c2c(F)cc3c(=O)c(C(=O)O)cn(C4CC4)c3c2F)CC1 | – | –
3.1 µg/mL (≈ 6.94 µM) | 0.1 µg/mL (≈ 0.224 µM) | 12.5 µg/mL (≈ 28 µM) | 12.5 µg/mL (≈ 28 µM) | 0.2 µg/mL (≈ 0.448 µM) | 25 µg/mL (≈ 56 µM) | 1.56 µg/mL (≈ 3.49 µM) | 3.1 µg/mL (≈ 6.94 µM) | 6.2 µg/mL (≈ 13.9 µM) | 0.2 µg/mL (≈ 0.448 µM) | 50 µg/mL (≈ 112 µM) | 3.1 µg/mL (≈ 6.94 µM) | 0.39 µg/mL (≈ 0.874 µM) | 6.2 µg/mL (≈ 13.9 µM) | 0.39 µg/mL (≈ 0.874 µM) | CON=C1CCN(c2nc3c(cc2F)c(=O)c(C(=O)O)cn3-c2ccc(F)cc2F)CC1 | > 8 mg/kg | > 12 mg/kg
0.2 µg/mL (≈ 0.479 µM) | < 0.05 µg/mL | 0.78 µg/mL (≈ 1.87 µM) | 0.39 µg/mL (≈ 0.934 µM) | < 0.05 µg/mL | 1.56 µg/mL (≈ 3.74 µM) | 0.2 µg/mL (≈ 0.479 µM) | 0.2 µg/mL (≈ 0.479 µM) | 0.2 µg/mL (≈ 0.479 µM) | < 0.05 µg/mL | 3.1 µg/mL (≈ 7.43 µM) | 0.2 µg/mL (≈ 0.479 µM) | < 0.05 µg/mL | 0.39 µg/mL (≈ 0.934 µM) | < 0.05 µg/mL | O=C(O)c1cn(-c2ccc(F)cc2F)c2cc(N3CC/C(=N/O)C3)c(F)cc2c1=O | 4.1 mg/kg | > 12 mg/kg
0.39 µg/mL (≈ 0.904 µM) | 0.05 µg/mL (≈ 0.116 µM) | 3.1 µg/mL (≈ 7.19 µM) | 1.56 µg/mL (≈ 3.62 µM) | 0.1 µg/mL (≈ 0.232 µM) | 3.1 µg/mL (≈ 7.19 µM) | 0.39 µg/mL (≈ 0.904 µM) | 0.39 µg/mL (≈ 0.904 µM) | 0.39 µg/mL (≈ 0.904 µM) | 0.1 µg/mL (≈ 0.232 µM) | 6.2 µg/mL (≈ 14.4 µM) | 0.39 µg/mL (≈ 0.904 µM) | 0.1 µg/mL (≈ 0.232 µM) | 1.56 µg/mL (≈ 3.62 µM) | 0.1 µg/mL (≈ 0.232 µM) | O=C(O)c1cn(-c2ccc(F)cc2F)c2cc(N3CCC(=NO)CC3)c(F)cc2c1=O | 3.2 mg/kg | 6 mg/kg
0.1 µg/mL (≈ 0.278 µM) | 0.02 µg/mL (≈ 0.0555 µM) | 0.78 µg/mL (≈ 2.16 µM) | 0.39 µg/mL (≈ 1.08 µM) | 0.02 µg/mL (≈ 0.0555 µM) | 1.56 µg/mL (≈ 4.33 µM) | 0.78 µg/mL (≈ 2.16 µM) | 0.78 µg/mL (≈ 2.16 µM) | 0.39 µg/mL (≈ 1.08 µM) | 0.05 µg/mL (≈ 0.139 µM) | 3.1 µg/mL (≈ 8.6 µM) | 0.78 µg/mL (≈ 2.16 µM) | 0.05 µg/mL (≈ 0.139 µM) | 1.56 µg/mL (≈ 4.33 µM) | 0.1 µg/mL (≈ 0.278 µM) | CO/N=C1\CCN(c2nc3c(cc2F)c(=O)c(C(=O)O)cn3C2CC2)C1 | – | –
3.1 µg/mL (≈ 6.96 µM) | 0.05 µg/mL (≈ 0.112 µM) | > 100 µg/mL | 6.2 µg/mL (≈ 13.9 µM) | 0.05 µg/mL (≈ 0.112 µM) | > 100 µg/mL | 1.56 µg/mL (≈ 3.5 µM) | 3.1 µg/mL (≈ 6.96 µM) | 0.2 µg/mL (≈ 0.449 µM) | 0.1 µg/mL (≈ 0.225 µM) | > 100 µg/mL | 1.56 µg/mL (≈ 3.5 µM) | 0.2 µg/mL (≈ 0.449 µM) | 6.2 µg/mL (≈ 13.9 µM) | 0.1 µg/mL (≈ 0.225 µM) | CON=C1CCN(c2cc3c(cc2F)c(=O)c(C(=O)O)cn3-c2ccc(F)cc2F)CC1 | > 8 mg/kg | > 12 mg/kg
0.78 µg/mL (≈ 1.81 µM) | 0.02 µg/mL (≈ 0.0464 µM) | 3.1 µg/mL (≈ 7.19 µM) | 0.78 µg/mL (≈ 1.81 µM) | 0.05 µg/mL (≈ 0.116 µM) | 6.2 µg/mL (≈ 14.4 µM) | 0.39 µg/mL (≈ 0.904 µM) | 0.39 µg/mL (≈ 0.904 µM) | 0.78 µg/mL (≈ 1.81 µM) | 0.05 µg/mL (≈ 0.116 µM) | 6.2 µg/mL (≈ 14.4 µM) | 0.39 µg/mL (≈ 0.904 µM) | 0.05 µg/mL (≈ 0.116 µM) | 1.56 µg/mL (≈ 3.62 µM) | 0.05 µg/mL (≈ 0.116 µM) | CO/N=C1/CCN(c2cc3c(cc2F)c(=O)c(C(=O)O)cn3-c2ccc(F)cc2F)C1 | – | –
– | – | – | – | – | – | – | – | – | – | – | – | – | – | – | O=C(O)c1cn(C2CC2)c2cc(N3CCNCC3)c(F)cc2c1=O [CIPROFLOXACIN] | 1.6 mg/kg | 15.5 mg/kg

SMILES | MIC [1] | MIC [3] | MIC [4] | MIC [5] | MIC [6] | MIC [7] | MIC [8] | MIC [9] | MIC [10] | MIC [11] | MIC [12] | MIC [14] | MIC [15] | MIC [16] | MIC [17] | ED50 [2] | ED50 [13]
NC1CCN(c2nc3c(cc2F)c(=O)c(C(=O)O)cn3-c2ccc(F)cc2F)C1 (stereo unspecified) [TOSUFLOXACIN] | 0.02 µg/mL (≈ 0.0495 µM) | 0.02 µg/mL (≈ 0.0495 µM) | 0.05 µg/mL (≈ 0.124 µM) | 0.1 µg/mL (≈ 0.247 µM) | – | 0.78 µg/mL (≈ 1.93 µM) | 0.39 µg/mL (≈ 0.965 µM) | 0.2 µg/mL (≈ 0.495 µM) | 0.02 µg/mL (≈ 0.0495 µM) | 0.05 µg/mL (≈ 0.124 µM) | 0.78 µg/mL (≈ 1.93 µM) | 0.2 µg/mL (≈ 0.495 µM) | 0.05 µg/mL (≈ 0.124 µM) | 0.39 µg/mL (≈ 0.965 µM) | 0.1 µg/mL (≈ 0.247 µM) | – | –
